Assay results reported in ChEMBL document CHEMBL1152681, “Natural and synthetic 2'-hydroxy-chalcones and aurones: synthesis, characterization and evaluation of the antioxidant and soybean lipoxygenase inhibitory activity” (Bioorg Med Chem, 2009).

Columns and labels:
[1] = Antioxidant activity assessed as hydrogen peroxide scavenging activity by peroxyoxalate chemiluminescent method; type: functional
[2] = Antioxidant activity assessed as superoxide anion radical scavenging activity at 10 uM; type: functional
How it was run: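 Non-enzymatic superoxide generation from PMS/NADH/air-oxygen, measured by NBT reduction. Compounds preincubated 2 min before NADH was added. Mixture of 3 µM PMS, 78 µM NADH and 25 µM NBT in phosphate buffer pH 7.4, incubated 2 min at room temperature. Absorbance read at 560 nm against a PMS-containing blank. Caffeic acid was the standard.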

[3] = Inhibition of soybean 5-lipoxygenase by UV-absorbance based enzyme assay; set-up: species or system Glycine max
How it was run: (§1)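 Soybean lipoxygenase (enzyme solution 1/9 × 10^-4 w/v in saline) incubated at room temperature with sodium linoleate and compound in DMSO, in Tris buffer pH 9. Conversion to 13-hydroperoxylinoleic acid recorded at 234 nm and compared with a standard inhibitor.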

[4] = tested on: Radical scavenging activity; assay: Antioxidant activity assessed as DPPH radical scavenging activity at 50 uM after 20 mins; type: functional
[5] = tested on: Radical scavenging activity; assay: Antioxidant activity assessed as DPPH radical scavenging activity at 50 uM after 60 mins; type: functional
[6] = tested on: Radical scavenging activity; assay: Antioxidant activity assessed as DPPH radical scavenging activity at 100 uM after 20 mins; type: functional
How it was run: (§2)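 DPPH (0.05 mM) in absolute ethanol; compounds in DMSO added to final 0.1 mM. Mixture shaken vigorously and left 20 min or 60 min. Absorbance read at 517 nm and percent activity calculated. Three replicates, averaged.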

[7] = tested on: Radical scavenging activity; assay: Antioxidant activity assessed as DPPH radical scavenging activity at 100 uM after 60 mins; type: functional; how it was run: as §2
[8] = Antioxidant activity assessed as hydroxyl radical scavenging activity at 100 uM; type: functional
How it was run: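 Fe3+/ascorbic acid-generated hydroxyl radicals detected by the Nash method as formaldehyde formed from DMSO oxidation. The mixture held EDTA 0.1 mM, Fe3+ 167 µM, DMSO 33 mM, test compound 0.1 mM and ascorbic acid 10 mM in 50 mM phosphate buffer pH 7.4. Incubated 30 min at 37 °C, then stopped with CCl3COOH (17% w/v). Trolox was the standard.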

[9] = Antioxidant activity assessed as inhibition of AAPH-induced lipid peroxidation at 10 uM by uV spectrophotometry; type: functional
How it was run: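 Aqueous linoleic acid dispersion (16 mM, 10 µL) in 0.05 M phosphate buffer pH 7.4, prethermostated at 37 °C. Oxidation started under air with AAPH (40 mM solution, 50 µL) and run with 10 µL compound aliquots. The control contained the same DMSO level. The rate of conjugated diene hydroperoxide formation was followed by the rise in absorbance at 234 nm at 37 °C.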

Glycine max = assay: Inhibition of soybean 5-lipoxygenase at 100 uM by UV-absorbance based enzyme assay; how it was run: as §1

Row | SMILES | IC50 [1] [µM] | Activity [2] [%] | IC50 [3] [µM] | Activity [4] [%] | Activity [5] [%] | Activity [6] [%] | Activity [7] [%] | Activity [8] [%] | inhibition [9] [%] | inhibition (Glycine max) [%]
1 | CC1=C(/C=C/C(C)=C/C=C/C(C)=C/C=C/C=C(C)/C=C/C=C(C)/C=C/C2=C(C)CCCC2(C)C)C(C)(C)CCC1 [BETA CAROTENE] | 16.9 | – | – | – | – | – | – | – | – | –
2 | O=C(O)/C=C/c1ccc(O)c(O)c1 [CAFFEIC ACID] | – | 5.5 | 600 | – | – | – | – | – | – | –
3 | CC(Cc1ccc(O)c(O)c1)C(C)Cc1ccc(O)c(O)c1 (stereo unspecified) [NORDIHYDROGUAIARETIC ACID] | – | – | 40 | 84 | 83 | 81 | 83 | – | – | –
4 | COc1ccc(/C=C/C(=O)c2ccccc2O)cc1OC | 228 | 100 | 67.5 | 0 | 0 | 6.3 | 28.5 | 84.1 | 64.6 | –
5 | O=C1/C(=C/c2ccc(Cl)cc2)Oc2ccccc21 | 4140 | 89.5 | – | 11.1 | 10.3 | 49.3 | 76.2 | 0 | 46.4 | 26.4
6 | COc1ccccc1/C=C/C(=O)c1ccccc1O | 599 | 92.1 | 100 | 0 | 0 | 11.8 | 57.7 | 100 | 43.1 | –
7 | COc1ccc(/C=C2\Oc3cc(OC)cc(OC)c3C2=O)cc1 [4,4',6-TRIMETHOXY-AURONE] | 1090 | 63.2 | 50 | 2.8 | 0 | 0 | 11.5 | 100 | 42.6 | –
8 | COc1ccc(/C=C/C(=O)c2ccccc2O)cc1 | 500 | 73.7 | – | 0 | 0 | 0 | 40.8 | 100 | 61.6 | 5
9 | COc1cc(O)c(C(=O)/C=C/c2ccc(Cl)cc2)c(OC)c1 | 657 | 100 | 82 | 0 | 0 | 15.1 | 46.9 | 100 | 42.7 | –
10 | COc1cccc(/C=C/C(=O)c2ccccc2O)c1 | 940 | 97.4 | – | 0 | 0 | 0 | 34.6 | 57 | 75.8 | 36.4
11 | COc1cc(O)c(C(=O)/C=C/c2ccc(OC)c(OC)c2)c(OC)c1 | 88 | 86.8 | – | 0 | 0 | 12.9 | 20.8 | 42.2 | 73.6 | 1.6
12 | COCOc1cc(OCOC)c2c(c1)O/C(=C\c1ccc(OCOC)c(OCOC)c1)C2=O | – | – | – | – | – | – | – | – | – | 0
13 | O=c1c(O)c(-c2ccc(O)c(O)c2)oc2cc(O)cc(O)c12 [QUERCETIN] | 162 | – | – | – | – | – | – | – | – | –
14 | COc1cc(O)c(C(=O)/C=C/c2ccc(C)cc2)c(OC)c1 | 665 | 100 | 53 | 0 | 0 | 9.6 | 24.6 | 100 | 100 | –
15 | COc1cccc(/C=C2\Oc3ccccc3C2=O)c1 [3'-METHOXY-AURONE] | 1990 | 50 | – | 11.1 | 0 | 87.9 | 83.8 | 57.8 | 62.3 | 34.9
16 | COCOc1cc(O)c(C(=O)/C=C/c2ccc(OCOC)c(OCOC)c2)c(OCOC)c1 | – | 50 | – | 5.6 | 0 | 42.6 | 65.4 | 100 | 77.1 | 14.1
17 | COc1cc(O)c(C(=O)/C=C/c2ccccc2OC)c(OC)c1 | 503 | 89.5 | – | 9.7 | 5.9 | 15.1 | 47.7 | 0 | 68.4 | 20
18 | O=C(/C=C/c1ccc(Cl)cc1)c1ccccc1O | 713 | 84.2 | 56 | 0 | 0 | 0 | 40.8 | 100 | 74.4 | –
19 | COc1cc(OC)c2c(c1)O/C(=C\c1ccc(Cl)cc1)C2=O | – | 84.2 | – | 0 | 0 | 6.3 | 20.8 | 91.5 | 82.9 | 7.8
20 | COc1ccc(/C=C2\Oc3ccccc3C2=O)cc1 [4'-METHOXY-AURONE] | 291 | 81.6 | 70 | 13.9 | 0 | 5.1 | 23.8 | 76.4 | 64.6 | –
21 | O=C(/C=C/c1ccc(O)c(O)c1)c1c(O)cc(O)cc1O [3,4,2',4',6'-PENTAHYDROXYCHALCONE] | 76 | – | – | – | – | 100 | 94.9 | – | 0 | 0
22 | COc1ccc(/C=C2\Oc3ccccc3C2=O)cc1OC [3',4'-DIMETHOXY-AURONE] | 44 | 97.4 | – | – | – | – | – | 76.7 | 53.3 | –
23 | COc1ccccc1/C=C1\Oc2ccccc2C1=O [(Z)-2'-METHOXYAURONE] | 466 | 73.7 | – | 4.2 | 0 | 25 | 43.1 | 100 | 71.1 | 39.9
24 | Cc1c(C)c2c(c(C)c1O)CCC(C)(C(=O)O)O2 (stereo unspecified) | – | – | – | – | – | – | – | 73.4 | 63 | –
25 | Cc1ccc(/C=C2\Oc3ccccc3C2=O)cc1 | 2010 | 68.4 | – | 5.6 | 29.4 | 23.9 | 49.2 | 84.5 | 43.1 | 32.4
26 | COc1ccc(/C=C/C(=O)c2c(O)cc(OC)cc2OC)cc1 [FLAVOKAWAIN A] | 456 | 50 | – | 0 | 0 | 6.3 | 40.8 | 78.7 | 80.9 | 2.3
27 | Cc1ccc(/C=C/C(=O)c2ccccc2O)cc1 | 1040 | 84.2 | 52.5 | 0 | 1.5 | 0 | 43.8 | 100 | 49.6 | –
28 | COc1cc(OC)c2c(c1)O/C(=C\c1ccccc1OC)C2=O | 2400 | 55.3 | 100 | 4.2 | 0 | 1.8 | 30.8 | 77.9 | 87.1 | –
29 | COc1cc(OC)c2c(c1)O/C(=C\c1ccc(C)cc1)C2=O | – | 97.4 | – | 0 | 0 | 8.5 | 29.2 | 100 | 72 | 0
30 | O=C1/C(=C/c2ccc(O)c(O)c2)Oc2cc(O)cc(O)c21 | – | – | – | – | – | 84.9 | 97.7 | – | 77.8 | 0
